Assay results: ChEMBL document CHEMBL1145835, “Novel potent 5-HT(1F) receptor agonists: structure-activity studies of a series of substituted N-[3-(1-methyl-4-piperidinyl)-1H-pyrrolo[3,2-b]pyridin-5-yl]amides” (J Med Chem, 2003)

Legend:
[1] = target: T1, 5-hydroxytryptamine receptor 1A (Homo sapiens, UniProt P08908); assay: In vitro binding affinity by radioligand binding assay using cell line expressing human 5-hydroxytryptamine 1A receptor
T1 sequence (P08908 whole entry): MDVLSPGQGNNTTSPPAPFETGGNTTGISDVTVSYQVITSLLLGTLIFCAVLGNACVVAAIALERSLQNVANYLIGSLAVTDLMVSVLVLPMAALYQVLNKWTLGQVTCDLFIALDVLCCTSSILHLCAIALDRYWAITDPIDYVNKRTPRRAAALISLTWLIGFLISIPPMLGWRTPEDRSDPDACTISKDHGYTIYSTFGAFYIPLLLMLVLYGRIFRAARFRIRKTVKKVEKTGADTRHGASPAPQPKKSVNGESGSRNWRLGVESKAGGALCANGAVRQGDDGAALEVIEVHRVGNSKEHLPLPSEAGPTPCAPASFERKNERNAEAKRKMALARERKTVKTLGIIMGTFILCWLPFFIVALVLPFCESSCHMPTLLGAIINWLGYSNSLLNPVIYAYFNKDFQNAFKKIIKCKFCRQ
Outline: (§1)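 Ki (nM) from radioligand binding on cell lines each expressing one human serotonin receptor subtype. Values are means of at least three determinations with SEM. ND: Ki not determined, when a 10⁻⁷ M test ligand gave <50% displacement of radioligand.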

[2] = target: 5-hydroxytryptamine receptor 1B (Homo sapiens, UniProt P28222); assay: In vitro binding affinity by radioligand binding assay using cell line expressing human 5-hydroxytryptamine 1B receptor
Chain of 5-hydroxytryptamine receptor 1B (P28222 whole entry): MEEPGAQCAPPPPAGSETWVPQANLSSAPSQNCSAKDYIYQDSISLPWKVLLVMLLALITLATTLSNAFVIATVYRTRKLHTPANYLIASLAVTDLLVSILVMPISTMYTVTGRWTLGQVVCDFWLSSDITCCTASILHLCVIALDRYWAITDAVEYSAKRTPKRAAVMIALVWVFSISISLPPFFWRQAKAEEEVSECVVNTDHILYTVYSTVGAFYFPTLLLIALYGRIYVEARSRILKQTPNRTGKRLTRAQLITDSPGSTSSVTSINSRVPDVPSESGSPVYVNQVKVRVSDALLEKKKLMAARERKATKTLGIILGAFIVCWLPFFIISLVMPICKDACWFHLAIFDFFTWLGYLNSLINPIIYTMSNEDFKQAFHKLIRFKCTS
Outline: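 Ki (nM) from radioligand binding on cell lines each expressing one human serotonin receptor subtype. Values are means of at least three determinations with SEM.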

[3] = target: T2, 5-hydroxytryptamine receptor 1F (Homo sapiens, UniProt P30939); assay: In vitro effective concentration for stimulation of [35S]GTP-gamma-S, binding in mouse LM(tk-)cells expressing the human 5-HT1F receptor; format: functional
T2 sequence (P30939 whole entry): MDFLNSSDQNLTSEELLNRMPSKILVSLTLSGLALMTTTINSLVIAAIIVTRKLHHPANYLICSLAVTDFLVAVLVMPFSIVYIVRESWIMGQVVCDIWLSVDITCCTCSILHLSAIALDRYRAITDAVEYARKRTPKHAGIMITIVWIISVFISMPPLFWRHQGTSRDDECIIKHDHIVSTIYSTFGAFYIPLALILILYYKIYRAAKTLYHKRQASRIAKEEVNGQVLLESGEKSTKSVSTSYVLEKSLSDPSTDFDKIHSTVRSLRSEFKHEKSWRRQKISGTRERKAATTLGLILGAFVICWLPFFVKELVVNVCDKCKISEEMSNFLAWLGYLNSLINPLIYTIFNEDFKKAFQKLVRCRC

[4] = target: T3, 5-hydroxytryptamine receptor 1F (Homo sapiens) (UniProt P30939); assay: Maximum stimulation of [35S]GTP-gamma-S, binding expressed relative to the maximal effect of 5-hydroxytryptamine […]; format: functional
T3 sequence (whole entry): T2 sequence (P30939 whole entry)

[5] = target: T2, 5-hydroxytryptamine receptor 1F; assay: In vitro binding affinity was determined by radioligand binding assay using cell line expressing human 5-hydroxytryptamine 1F receptor; outline: as §1
[6] = target: 5-hydroxytryptamine receptor 1D (Homo sapiens, UniProt P28221); assay: In vitro binding affinity by radioligand binding assay using cell line expressing human 5-hydroxytryptamine 1D receptor; outline: as §1
Chain of 5-hydroxytryptamine receptor 1D (P28221 whole entry): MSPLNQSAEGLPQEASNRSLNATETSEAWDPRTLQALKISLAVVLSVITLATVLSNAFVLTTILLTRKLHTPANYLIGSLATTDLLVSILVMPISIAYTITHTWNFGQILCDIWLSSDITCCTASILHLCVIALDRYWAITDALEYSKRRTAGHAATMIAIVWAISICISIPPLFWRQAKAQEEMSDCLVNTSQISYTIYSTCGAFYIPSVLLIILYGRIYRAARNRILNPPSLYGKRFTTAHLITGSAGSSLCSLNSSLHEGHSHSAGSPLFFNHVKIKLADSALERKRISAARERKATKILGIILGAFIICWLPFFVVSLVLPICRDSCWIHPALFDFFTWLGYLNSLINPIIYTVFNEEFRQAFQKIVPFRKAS

Cavia porcellus [7] = assay: In vivo efficacy in neurogenic plasma protein extravasation screen using guinea pig neurogenic PPE assay (1 ng/kg, po) at 1 hr postdose; format: functional
Outline: (§2)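 Guinea pig neurogenic dural PPE screen. Single oral dose of 1 ng/kg, then unilateral trigeminal ganglion stimulation with Evan's blue-labelled plasma protein leakage. Read-out is the fluorescence ratio of stimulated to unstimulated dura at 1 h or 24 h postdose. A ratio near 1 means full efficacy; near 1.8 means ineffective.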

Cavia porcellus [8] = assay: In vivo efficacy in neurogenic plasma protein extravasation screen using guinea pig neurogenic PPE assay (1 ng/kg, po) at 24 hr postdose; format: functional; outline: as §2
Oryctolagus cuniculus [9] = organism: Oryctolagus cuniculus; assay: In vitro contractile response in rabbit saphenous vein; format: functional
Outline: (§3)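 Rabbit saphenous vein rings. Maximal contraction is expressed as % of the contraction induced by KCl (67 mM), with the concentration giving the maximal response recorded. Means (SEM) of three to seven determinations.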

Oryctolagus cuniculus [10] = organism: Oryctolagus cuniculus; assay: In vitro concentration of maximum contractile response in rabbit saphenous vein; format: functional; outline: as §3
[11] = target: T2, 5-hydroxytryptamine receptor 1F; assay: In vitro effective concentration for stimulation of [35S]GTP-gamma-S, binding in mouse LM(tk-)cells expressing the human 5-hydroxytryptamine 1F receptor; format: functional
[12] = target: 5-hydroxytryptamine receptor 1E (Homo sapiens, UniProt P28566); assay: In vitro binding affinity by radioligand binding assay using cell line expressing human 5-hydroxytryptamine 1E receptor
Chain of 5-hydroxytryptamine receptor 1E (P28566 whole entry): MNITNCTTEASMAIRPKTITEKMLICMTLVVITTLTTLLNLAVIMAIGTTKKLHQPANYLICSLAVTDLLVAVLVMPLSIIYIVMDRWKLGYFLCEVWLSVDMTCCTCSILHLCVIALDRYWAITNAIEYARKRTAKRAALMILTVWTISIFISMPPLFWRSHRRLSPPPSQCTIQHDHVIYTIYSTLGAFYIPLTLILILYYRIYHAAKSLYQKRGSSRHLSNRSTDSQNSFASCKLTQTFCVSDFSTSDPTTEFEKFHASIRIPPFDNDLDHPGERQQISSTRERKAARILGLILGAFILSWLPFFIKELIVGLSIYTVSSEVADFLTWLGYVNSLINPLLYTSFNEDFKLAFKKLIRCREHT

[13] = target: T4, 5-hydroxytryptamine receptor 2C (Homo sapiens, UniProt P28335); assay: In vitro binding affinity by radioligand binding assay using cell line expressing human 5-hydroxytryptamine 2C receptor
T4 sequence (P28335 whole entry): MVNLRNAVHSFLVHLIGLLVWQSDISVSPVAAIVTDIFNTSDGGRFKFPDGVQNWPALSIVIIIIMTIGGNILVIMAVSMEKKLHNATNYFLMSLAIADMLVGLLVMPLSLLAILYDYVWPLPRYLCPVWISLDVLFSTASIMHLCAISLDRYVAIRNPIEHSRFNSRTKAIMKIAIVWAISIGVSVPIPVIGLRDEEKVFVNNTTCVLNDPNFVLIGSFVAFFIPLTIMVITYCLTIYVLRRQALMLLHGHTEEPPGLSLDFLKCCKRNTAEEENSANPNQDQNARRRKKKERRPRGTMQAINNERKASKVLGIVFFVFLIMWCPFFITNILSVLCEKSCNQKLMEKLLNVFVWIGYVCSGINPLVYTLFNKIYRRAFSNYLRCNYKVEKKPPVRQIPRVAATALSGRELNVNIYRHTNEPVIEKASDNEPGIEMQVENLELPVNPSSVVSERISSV

[14] = target: 5-hydroxytryptamine receptor 2B (Homo sapiens, UniProt P41595); assay: In vitro binding affinity by radioligand binding assay using cell line expressing human 5-hydroxytryptamine 2B receptor
Chain of 5-hydroxytryptamine receptor 2B (P41595 whole entry): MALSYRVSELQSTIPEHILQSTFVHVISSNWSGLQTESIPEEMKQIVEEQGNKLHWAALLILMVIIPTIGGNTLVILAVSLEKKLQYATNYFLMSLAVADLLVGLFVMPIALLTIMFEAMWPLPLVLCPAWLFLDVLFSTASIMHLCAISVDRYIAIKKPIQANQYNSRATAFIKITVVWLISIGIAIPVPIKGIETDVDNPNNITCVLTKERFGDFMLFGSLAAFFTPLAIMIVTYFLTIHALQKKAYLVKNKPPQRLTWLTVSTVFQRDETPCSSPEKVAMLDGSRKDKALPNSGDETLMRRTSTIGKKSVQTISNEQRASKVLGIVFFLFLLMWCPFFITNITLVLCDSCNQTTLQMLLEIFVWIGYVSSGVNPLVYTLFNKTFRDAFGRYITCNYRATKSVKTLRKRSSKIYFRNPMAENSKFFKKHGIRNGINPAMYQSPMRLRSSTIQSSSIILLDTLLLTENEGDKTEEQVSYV

[15] = target: 5-hydroxytryptamine receptor 2A (Homo sapiens, UniProt P28223); assay: In vitro binding affinity by radioligand binding assay using cell line expressing human 5-hydroxytryptamine 2A receptor
Chain of 5-hydroxytryptamine receptor 2A (P28223 whole entry): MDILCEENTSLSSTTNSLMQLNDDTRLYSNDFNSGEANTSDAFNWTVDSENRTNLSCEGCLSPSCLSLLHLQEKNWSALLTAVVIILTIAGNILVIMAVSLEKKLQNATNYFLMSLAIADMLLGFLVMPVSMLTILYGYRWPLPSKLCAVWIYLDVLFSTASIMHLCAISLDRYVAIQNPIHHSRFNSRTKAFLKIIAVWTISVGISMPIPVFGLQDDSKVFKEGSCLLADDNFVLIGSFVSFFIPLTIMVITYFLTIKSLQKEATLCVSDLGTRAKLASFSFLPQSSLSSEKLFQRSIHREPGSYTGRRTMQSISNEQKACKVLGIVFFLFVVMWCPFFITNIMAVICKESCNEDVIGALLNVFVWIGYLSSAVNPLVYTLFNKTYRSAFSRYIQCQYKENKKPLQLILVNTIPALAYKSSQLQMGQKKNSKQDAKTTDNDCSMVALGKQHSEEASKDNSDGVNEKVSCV

[16] = target: 5-hydroxytryptamine receptor 6 (Homo sapiens, UniProt P50406); assay: In vitro binding affinity by radioligand binding assay using cell line expressing human 5-hydroxytryptamine 6 receptor
Chain of 5-hydroxytryptamine receptor 6 (P50406 whole entry): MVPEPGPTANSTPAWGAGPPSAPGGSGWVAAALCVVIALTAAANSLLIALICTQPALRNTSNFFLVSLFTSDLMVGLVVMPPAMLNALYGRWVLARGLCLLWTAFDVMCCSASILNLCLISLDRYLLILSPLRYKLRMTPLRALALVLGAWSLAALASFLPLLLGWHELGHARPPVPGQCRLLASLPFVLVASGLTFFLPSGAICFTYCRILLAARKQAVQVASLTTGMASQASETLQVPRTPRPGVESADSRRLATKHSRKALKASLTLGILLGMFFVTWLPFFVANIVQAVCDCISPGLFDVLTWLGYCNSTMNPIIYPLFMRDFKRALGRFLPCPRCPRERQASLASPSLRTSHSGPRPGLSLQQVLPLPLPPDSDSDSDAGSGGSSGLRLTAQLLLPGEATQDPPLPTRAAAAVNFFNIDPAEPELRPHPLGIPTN

[17] = target: 5-hydroxytryptamine receptor 4 (Homo sapiens, UniProt Q13639); assay: In vitro binding affinity by radioligand binding assay using cell line expressing human 5-hydroxytryptamine 4 receptor
Chain of 5-hydroxytryptamine receptor 4 (Q13639 whole entry): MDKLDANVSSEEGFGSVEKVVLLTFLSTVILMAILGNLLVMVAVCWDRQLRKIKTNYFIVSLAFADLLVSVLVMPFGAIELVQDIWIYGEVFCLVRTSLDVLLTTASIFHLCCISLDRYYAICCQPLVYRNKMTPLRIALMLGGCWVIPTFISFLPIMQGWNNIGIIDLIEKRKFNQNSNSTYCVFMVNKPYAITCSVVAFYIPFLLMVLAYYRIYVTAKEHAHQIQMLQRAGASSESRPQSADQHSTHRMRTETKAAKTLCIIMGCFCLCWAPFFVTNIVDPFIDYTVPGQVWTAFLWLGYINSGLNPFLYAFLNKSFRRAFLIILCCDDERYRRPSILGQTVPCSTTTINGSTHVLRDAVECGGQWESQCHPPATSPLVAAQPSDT

[18] = target: 5-hydroxytryptamine receptor 7 (Homo sapiens, UniProt P34969); assay: In vitro binding affinity by radioligand binding assay using cell line expressing human 5-hydroxytryptamine 7 receptor
Chain of 5-hydroxytryptamine receptor 7 (P34969 whole entry): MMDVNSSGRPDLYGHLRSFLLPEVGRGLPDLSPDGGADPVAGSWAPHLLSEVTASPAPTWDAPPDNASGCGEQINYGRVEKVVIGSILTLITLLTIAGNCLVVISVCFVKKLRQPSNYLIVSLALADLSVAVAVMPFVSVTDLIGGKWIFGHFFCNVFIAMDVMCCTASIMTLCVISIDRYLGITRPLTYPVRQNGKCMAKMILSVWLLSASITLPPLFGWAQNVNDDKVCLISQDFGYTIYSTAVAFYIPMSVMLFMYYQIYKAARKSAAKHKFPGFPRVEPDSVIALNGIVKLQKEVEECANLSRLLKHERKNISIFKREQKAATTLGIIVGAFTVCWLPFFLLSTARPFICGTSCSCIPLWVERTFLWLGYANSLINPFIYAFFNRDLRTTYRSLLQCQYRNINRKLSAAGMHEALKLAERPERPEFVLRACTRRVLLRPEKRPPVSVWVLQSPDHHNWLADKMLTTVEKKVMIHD

With `CC(=O)Nc1ccc2[nH]cc(C3CCN(C)CC3)c2n1` the Ki [1] was 0.62 µM, the Ki [2] was 0.27 µM and the EC50 [3] was 0.036 µM. The Emax [4] was 98%, the Ki [5] was 0.005 µM and the Ki [6] was 0.25 µM. It also gave an Efficacy (Cavia porcellus [7]) of 1, an Efficacy (Cavia porcellus [8]) of 1.1 and a Response (Oryctolagus cuniculus [9]) of 5.7%. The “Concentration of max response” value (Oryctolagus cuniculus [10]) was 30 µM.
Work on `CCC(=O)Nc1ccc2[nH]cc(C3CCN(C)CC3)c2n1` yielded a Ki [1] of 1 µM, a Ki [2] of 0.72 µM and an EC50 [11] of 0.032 µM. It also gave an Emax [4] of 88%, a Ki [5] of 0.0055 µM and a Ki [12] of 0.77 µM. For the same molecule, the Ki [6] was 0.73 µM, the Ki [13] was 0.31 µM and the Ki [14] was over 10 µM. It also gave a Ki [15] of 3.4 µM, a Ki [16] of 1.12 µM and a Ki [17] of 2.4 µM. For the same molecule, the Efficacy (Cavia porcellus [7]) was 1.2, the Efficacy (Cavia porcellus [8]) was 1 and the Response (Oryctolagus cuniculus [9]) was 3%.
With `CN1CCC(c2c[nH]c3ccc(NC(=O)c4ccc(F)cc4)nc23)CC1` the Ki [1] was 0.056 µM, the Ki [2] was 1.2 µM and the Ki [5] was 0.0076 µM. It also gave a Ki [12] of 0.66 µM, a Ki [6] of 0.73 µM and a Ki [13] of 1.9 µM. For the same molecule, the Ki [14] was over 10 µM, the Ki [15] was 4.8 µM and the Ki [16] was over 10 µM. The Ki [17] was 4 µM, the Ki [18] was over 5 µM and the Response (Oryctolagus cuniculus [9]) was 16%.
`CN1CCC(c2c[nH]c3ccc(NC(=O)c4ccc(C#N)cc4)nc23)CC1` showed a Ki [1] of 0.031 µM, a Ki [2] of 0.31 µM and a Ki [5] of 0.0072 µM. The Ki [6] was 0.38 µM, the Efficacy (Cavia porcellus [7]) was 1.5 and the Response (Oryctolagus cuniculus [9]) was 1.1%. The “Concentration of max response” value (Oryctolagus cuniculus [10]) was 30 µM.
